# Compound activity as filed in PubChem BioAssay.
# MT stabilize HCS: microtubule stabilizers in HeLa cells | HeLa tubulin immunostaining HCS, 24 h; share of cells brighter than vehicle mean+2SD | % tubulin-high responders, % at 10 µM | 200,000 compounds, 0.83% hits | AID 2205;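 active = plate Z-score above 3 for both tubulin-high and condensed-nucleus cell shares, with cell loss under 80%, at 10 µM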;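 note: anti alpha tubulin signal scored within the nucleus-defined area of each cell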
# b-catenin transl: modulators of beta-catenin nuclear translocation | 190,000 compounds, 0.3% hits | nuclear translocation activity, % at 5 µM | HeLa beta-catenin nuclear translocation, immunofluorescence imaging;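 active = nuclear translocation activity above 50% at 5 µM, with a well cell count of 50 or more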;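 note: per-cell ratio of nuclear to cytoplasmic median beta-catenin stain intensity; plate controls were DMSO negative control for no effect and GSK-3 inhibitor IX positive control for full effect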
#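 Assay system: human HeLa cells, native beta-catenin; doses: 5 µM primary, 0.02–20 µM confirmation; incubation: compound treatment 24 h, 37°C, 5% CO2; technique: fluorescence imaging of beta-catenin antibody stain plus DAPI; measure: % activation, nuclear-to-cytoplasmic median beta-catenin signal ratio per cell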
# Efa HMGR inh: blocks class II HMG-CoA reductase of Enterococcus faecalis. purified E. faecalis HMGR, NADPH absorbance 340 nm kinetic. inhibition, % at 10 µM. 190,000 compounds, 0.41% hits. AID 1066;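 active = inhibition above a set limit, the median over all tested compounds plus 3 SD, cut at about 9.5% in these data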;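 note: enzyme runs in reverse so mevalonate oxidation gives rising NADPH absorbance; 0% = complete reaction with DMSO and 100% = background rate lacking mevalonate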
# Tb hexokinase: blocks Trypanosoma brucei hexokinase 1 activity | 220,000 compounds, 0.11% hits | inhibition, % at 10 µM | AID 1430 | recombinant TbHK1, G6PDH-coupled NADH A340;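 active = inhibition of 50% or more in the single-dose primary screen; inactive = inhibition below 50%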
# EP2 modulator: modulators of human EP2 prostaglandin E2 receptor; P43116; induction, % at 25 µM; 260,000 compounds, 0.83% hits; AID 940; EP2-expressing cells, cAMP HTRF FRET, PGE2 co-stimulation;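 active = compounds whose cAMP rise, as percent of the full-agonist control response, exceeds 60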;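 note: rat C6 glioma line stably carrying human EP2 under a CMV promoter; the protocol text gives 20 µM as final concentration; 100% = response of wells given 1 µM PGE2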
# Target sequence (P43116 whole entry, looked up): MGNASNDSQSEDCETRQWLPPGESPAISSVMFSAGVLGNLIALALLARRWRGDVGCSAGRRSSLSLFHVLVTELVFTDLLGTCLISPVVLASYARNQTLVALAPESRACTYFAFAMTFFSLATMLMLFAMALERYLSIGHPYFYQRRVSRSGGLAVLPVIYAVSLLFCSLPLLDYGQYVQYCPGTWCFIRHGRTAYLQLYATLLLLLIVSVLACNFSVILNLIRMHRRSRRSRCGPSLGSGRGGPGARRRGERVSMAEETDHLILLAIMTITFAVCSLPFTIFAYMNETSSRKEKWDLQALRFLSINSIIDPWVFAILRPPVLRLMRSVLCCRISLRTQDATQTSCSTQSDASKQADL
# EP2 antag: blocks the human prostaglandin E2 receptor EP2 | C6 glioma cells expressing human EP2, cAMP TR-FRET; cells stimulated with saturating PGE2 | inhibition, % at 25 µM | 260,000 compounds, 0.52% hits;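 active = percent inhibition above 40 after rounding to a whole number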;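 note: rat C6 glioma host cells with rolipram phosphodiesterase inhibitor present; the protocol text gives 20 µM as final concentration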
# EP2 confirm: EP2 receptor cAMP induction, counter-screens negative; shares compounds with EP2 modulator; C6 glioma EP2 cells, cAMP HTRF induction; plus low (about EC15) PGE2 agonist; calls only at 20 µM (by protocol); 1,300 compounds, 47% hits;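 active = cAMP induction above 50% in the main assay while under 30% in all four parallel counter assays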;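 note: rat C6 glioma cells stably expressing human EP2 receptor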
# An asterisk follows results filed as active; i = inactive; · = no result shown; + = active, no number. Most compounds without a hit are left out; they make up all but 2.4% or so of the library.
SMILES,MT stabilize HCS,b-catenin transl,Efa HMGR inh,Tb hexokinase,EP2 modulator,EP2 antag,EP2 confirm
Cc1ccccc1C(=N)c1ccccc1Cc1cccc2ccccc12,·,·,·,·,72.2*,36.8,+
COc1ccc([N+](=O)[O-])cc1NC(=O)Cc1ccccc1Cl,2.8,5.4,-1.7,4.8,3.4,1.2,·
COc1cccc(OCc2nc3ccccc3[nH]2)c1,5.5,·,-5.0,-10.1,-23.6,9.5,·
O=S(=O)(c1ccc(F)cc1)c1snnc1-c1ccccc1,5.8,0.7,3.6,-9.8,68.7*,-1.0,+
CC(=O)O[C@H]1CC[C@@]2(C)[C@@H](CC[C@H]3[C@H]2CC(=O)[C@]2(C)[C@@H]3C[C@H]3CC(C)=CC(=O)[C@@H]32)C1,·,·,·,·,63.8*,44.9*,i
O=C(O)CCN1C(=O)/C(=C/c2cn(-c3ccccc3)nc2-c2cccs2)SC1=S,1.2,0.7,-5.2,25.5,70.5*,4.1,+
O=S(Cc1cc(Sc2ccccc2)nc(-c2ccccc2)n1)c1ccccc1 (stereo not given),2.0,-2.9,0.4,-2.3,71.5*,8.1,+
COc1ccc(OC)c(-c2csc(N(C)C(=O)c3cc(OC)c(OC)c(OC)c3)n2)c1,·,·,·,·,-12.5,3.7,·
O=C(COc1ccccc1)Nc1ccccc1N1CCN(c2ccccc2)CC1,2.2,·,-4.3,0.4,72.9*,8.3,+
CCn1c[n+](CC(O)COc2ccc(F)cc2)c2ccccc21 (stereo not given),·,·,·,·,-3.7,11.8,·
Cc1cc(C)n(C(=O)CCCCCCCC(=O)n2nc(C)cc2C)n1,5.4,2.2,0.6,-0.5,28.0,7.5,·
COc1cccc(-c2noc(-c3ccoc3C)n2)c1,2.7,-0.8,-1.2,-9.6,30.6,2.1,·
O=C(Nc1ccccc1Oc1ccccc1)c1ccccc1F,1.6,·,3.2,26.5,68.1*,5.2,i
COc1cc(C(=O)N(Cc2cc3ccccc3[nH]c2=O)c2ccccc2)cc(OC)c1OC,·,·,·,·,-38.1,12.8,·
COCCOC(=O)C1=C(C)NC(SCC(=O)NC(C)(C)C)=C(C#N)C1c1ccco1 (stereo not given),3.8,0.1,-9.3,-10.0,9.6,36.5,·
COc1ccc(NC(=O)CSc2nc3sc4c(c3c(=O)[nH]2)CCC(C)C4)cc1 (stereo not given),·,·,·,·,5.4,12.1,·
COc1ccc(C)cc1NC(=O)C1CC(=O)OC12CCCCC2 (stereo not given),1.6,·,1.3,-2.2,65.4*,10.2,i
CC1CCc2cc(F)cc3c(O)c(C(=O)NCc4ccco4)c(=O)n1c23 (stereo not given),4.3,·,5.4,-0.7,69.1*,·,i
O=C(CSc1nnc(COc2ccccc2)n1-c1ccccc1)c1ccccc1,2.4,2.3,-1.4,6.0,50.5,10.1,i
CCOC(=O)c1oc2ccccc2c1NC(=O)c1cccc(OC)c1OC,33.7*,-1.2,-0.8,-2.8,65.8*,10.1,i
CC(CC(=O)O)(CC(=O)O)C(=O)O,·,·,·,·,51.0,7.0,i
Cc1ccc(/C=N/N(Cc2ccccc2)c2ccccc2)o1,2.0,-1.3,2.2,-8.1,69.1*,6.3,+
CCN(CC)C(=O)CSc1nnc2n(CC(=O)NC3CCCCC3)c3ccccc3n12,·,·,·,·,-13.3,8.8,·
CC(=O)OCC(=O)[C@@]12OC(C)(C)O[C@@H]1C[C@H]1[C@H]3CC=C4C[C@@H](O)CC[C@]4(C)[C@@H]3CC[C@@]12C,·,·,·,·,52.3,39.7*,i
COC(=O)C(C)Sc1ncnc2c1nnn2-c1ccc(F)cc1 (stereo not given),4.1,-1.5,0.0,-5.7,56.4,-1.6,i
SMILES,MT stabilize HCS,b-catenin transl,Efa HMGR inh,Tb hexokinase,EP2 modulator,EP2 antag,EP2 confirm
O=c1cc(N2CCCCC2)c(-c2ccccc2)nn1Cc1cccc(Cl)c1,2.8,·,-0.4,4.7,80.8*,7.4,+
CN(C)c1nccc(N(Cc2ccccc2)Cc2ccccc2)c1C#N,2.4,-2.3,-0.6,-7.7,67.9*,8.0,+
Cc1ccc(N=Cc2cc(Cc3ccccc3Cl)cc([N+](=O)[O-])c2O)c(O)c1,2.7,0.3,1.1,11.9,67.5*,10.3,i
COC(=O)c1c(NC(=O)c2ccccc2N(C)S(=O)(=O)c2ccccc2)sc2c1CCCC2,22.4*,2.5,4.9,-19.7,53.7,-0.1,i
CCCCN1C=C(C(=O)OC)C(c2ccccc2Cl)C(C(=O)OC)=C1,1.8,-2.4,1.8,-0.4,69.2*,1.4,+
CC(C)(C)c1ccc(-c2nnc(SCCC(=O)O)o2)cc1,·,·,·,·,8.6,23.1,·
Cn1c(=O)c2c(nc(CN3CCN(c4ccccc4)CC3)n2Cc2ccccc2Cl)n(C)c1=O,37.0,-8.1,-1.1,-4.8,57.6,5.6,i
CCN(Cc1cc(Cl)cc(C)c1O)Cc1c(O)ccc2ccccc12,·,·,·,·,54.1,37.8,i
COc1ccc2[nH]c(C)cc(=O)c2c1,2.8,0.7,-1.1,-15.4,25.3,8.1,·
COC(=O)CC1C(C)(C)C(OC(C)=O)[C@@H]2[C@@H](OC(C)=O)[C@]34O[C@@]2(O)[C@]1(C)C3CC[C@]1(C)C4=CC(=O)O[C@H]1c1ccoc1 (stereo not given in full),·,·,·,·,53.2,9.2,i
c1ccc2c(c1)OCC(c1csc3ncnc(N4CCCCC4)c13)O2 (stereo not given),2.3,-5.2,-4.4,6.0,84.3*,18.8,+
COc1ccc(N=Cc2cc(Cc3ccccc3Cl)cc([N+](=O)[O-])c2O)cc1OC,1.8,0.1,3.8,-0.8,71.8*,3.4,+
Cn1c(=O)c2c(nc(CN3CCN(c4ccccc4)CC3)n2Cc2c(F)cccc2Cl)n(C)c1=O,5.1,-3.7,-5.6,0.3,70.9*,1.7,i
C=C(C)CSc1nc2ccccc2c(=O)n1Cc1ccccc1,·,·,·,·,25.6,9.0,·
COC(=O)[C@@]1(Cc2ccc(F)cc2)[C@H]2c3cc(C(=O)N(C)C)n(Cc4ccccn4)c3C[C@H]2CN1C(=O)c1ccccc1,6.1,·,-14.1,-10.4,10.9,6.5,·
CCCCOc1ccccc1C1C(C(=O)OC)=C(C)N(C)C(C)=C1C(=O)OC,5.7,-1.7,4.5,-16.6,93.9*,13.2,+
O=C(O)C1CCCN(C(=O)NCc2ccccc2)C1 (stereo not given),3.2,-5.8,-4.8,1.0,-1.2,12.2,·
Cc1c(OCc2ccccc2)c(=O)ccn1Cc1ccc(Cl)cc1,1.4,·,-1.5,-10.0,67.1*,-2.4,i
CN1CCN(C2=C(Cl)C(=O)N(C3CCCCC3)C2=O)CC1,2.6,-1.8,-4.9,3.4,24.9,5.4,·
Cc1ccc2oc(=O)n(Cc3ccccc3OC(C)C)c2c1,3.2,0.9,0.5,1.8,67.0*,13.2,+
